Results reported in ChEMBL document CHEMBL1122607, “Heterocyclic analogues of chlorcyclizine with potent hypolipidemic activity” (J Med Chem, 1984).
Several values for one entry are separate records, joined by “and”; a condition that tells them apart may be missing. Equal entries are not always repeated.

Assays:
Rattus norvegicus [1] = experiment: Hypolipidemic activity was measured as reduction in rat serum triglyceride after oral administration in male Wistar rats at 50 mg / (kg day); type: functional
Summary of the method: (§1)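 Cholesterol-fed rats given the test compound orally by gavage on the last 3 days, with controls receiving vehicle (0.5% tragacanth mucilage). After overnight starvation, rats were killed under CO2 3 h after the last dose and bled by cardiac puncture. Serum cholesterol and triglyceride were measured by autoanalyzer and expressed as percentage reduction from control levels, with Student's t test.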

Rattus norvegicus [2] = experiment: Hypolipidemic activity was measured as reduction in rat serum cholesterol after oral administration in male Wistar rats at 200 mg / (kg day); type: functional; summary of the method: as §1
Rattus norvegicus [3] = experiment: Hypolipidemic activity was measured as reduction in rat serum cholesterol after oral administration in male Wistar rats at 50 mg / (kg day); type: functional; summary of the method: as §1
Rattus norvegicus [4] = experiment: Hypolipidemic activity was measured as reduction in rat serum triglyceride after oral administration in male Wistar rats at 200 mg / (kg day); type: functional; summary of the method: as §1
Rattus norvegicus [5] = experiment: Minimum effective dose (MED) is the dose (mg/kg)that cause significant reduction in serum cholesterol of 30% compared to concurrent controls.; type: functional; design: unit: mg/kg
Summary of the method: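 MED was calculated from the log dose/response curve as the dose giving a statistically significant 30% fall in serum cholesterol versus concurrent controls. Measured in the 3-day oral cholesterol-fed rat screen, or in a 2-week test: groups of eight young male Wistar rats on cholesterol/cholic acid-supplemented or normal diet, dosed orally by gavage daily for 14 days, vehicle 0.5% tragacanth mucilage.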

Rattus norvegicus [6] = experiment: Hypolipidemic activity was measured as reduction in rat serum cholesterol after oral administration in male Wistar rats at 100 mg/(kg day); type: functional; summary of the method: as §1
Rattus norvegicus [7] = experiment: Hypolipidemic activity was measured as reduction in rat serum cholesterol after oral administration in male Wistar rats at 3 mg / (kg day); type: functional; summary of the method: as §1
Rattus norvegicus [8] = experiment: Hypolipidemic activity was measured as reduction in rat serum cholesterol after oral administration in male Wistar rats at 30 mg / (kg day); type: functional; summary of the method: as §1
Rattus norvegicus [9] = experiment: Hypolipidemic activity was measured as reduction in rat serum triglyceride after oral administration in male Wistar rats at 1 mg / (kg day); type: functional; summary of the method: as §1
Rattus norvegicus [10] = experiment: Hypolipidemic activity was measured as reduction in rat serum triglyceride after oral administration in male Wistar rats at 10 mg / (kg day); type: functional; summary of the method: as §1
Rattus norvegicus [11] = experiment: Hypolipidemic activity was measured as reduction in rat serum triglyceride after oral administration in male Wistar rats at 30 mg / (kg day); type: functional; summary of the method: as §1
Rattus norvegicus [12] = experiment: Hypolipidemic activity was measured as reduction in rat serum cholesterol after oral administration in male Wistar rats at 1 mg / (kg day); type: functional; summary of the method: as §1
Rattus norvegicus [13] = experiment: Hypolipidemic activity was measured as reduction in rat serum cholesterol after oral administration in male Wistar rats at 10 mg / (kg day); type: functional; summary of the method: as §1
[14] = The therapeutic safety margin (TSM) is the ratio of the minimum lethal dose (mg/kg)to the MED; type: ADME, organism-based; conditions: in vivo
Summary of the method: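 Young male Wistar rats, eight per group, on cholesterol/cholic acid-supplemented or normal diet; graded oral gavage doses daily for 14 days; vehicle controls (0.5% tragacanth mucilage). Mortalities recorded to give the minimum lethal daily dose. After overnight fasting, serum cholesterol assayed by autoanalyzer. MED is the dose giving a significant (t test) 30% cholesterol fall, from the log dose/response curve. TSM = minimum lethal dose/MED.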

Rattus norvegicus [15] = experiment: Hypolipidemic activity was measured as reduction in rat serum triglyceride after oral administration in male Wistar rats at 100 mg / (kg day); type: functional; summary of the method: as §1
Rattus norvegicus [16] = experiment: Hypolipidemic activity was measured as reduction in rat serum triglyceride after oral administration in male Wistar rats at 3 mg / (kg day); type: functional; summary of the method: as §1
Rattus norvegicus [17] = experiment: Hypolipidemic activity was measured as reduction in rat serum cholesterol after oral administration in male Wistar rats at 20 mg / (kg day); type: functional; summary of the method: as §1
Rattus norvegicus [18] = experiment: Hypolipidemic activity was measured as reduction in rat serum triglyceride after oral administration in male Wistar rats at 20 mg / (kg day); type: functional; summary of the method: as §1

SMILES	Reduction (Rattus norvegicus [1]) [%]	Reduction (Rattus norvegicus [2]) [%]	Reduction (Rattus norvegicus [3]) [%]	Reduction (Rattus norvegicus [4]) [%]	MED (Rattus norvegicus [5])	Reduction (Rattus norvegicus [6]) [%]	Reduction (Rattus norvegicus [7])	Reduction (Rattus norvegicus [8]) [%]	Reduction (Rattus norvegicus [9]) [%]	Reduction (Rattus norvegicus [10]) [%]	Reduction (Rattus norvegicus [11]) [%]	Reduction (Rattus norvegicus [12]) [%]	Reduction (Rattus norvegicus [13]) [%]	therapeutic safety margin (minimum lethal dose / MED) [14]	Reduction (Rattus norvegicus [15]) [%]	Reduction (Rattus norvegicus [16]) [%]	Reduction (Rattus norvegicus [17]) [%]	Reduction (Rattus norvegicus [18]) [%]
COc1ccccc1C(c1cc(C)ns1)N1CCN(C)CC1 (stereo unspecified)	17	75	26	78	–	–	–	–	–	–	–	–	–	–	–	–	–	–
Cc1noc(C)c1C(c1ccc(C(C)C)cc1)N1CCN(C)CC1 (stereo unspecified)	–	–	–	–	2	87	41% and 30%	80	31	35	69	8	67	100	66	–	–	–
Cc1cnsc1C(c1ccc(C(C)C)cc1)N1CCN(CC(C)O)CC1 (stereo unspecified)	–	–	–	–	5	64	8%	50	–	22	65	–	45	12	81	22	–	–
Cc1ccccc1C(c1c(C)noc1C)N1CCN(C)CC1 (stereo unspecified)	–	88	–	84	–	80	–	28	–	–	21	–	–	–	75	–	–	–
CN1CCN(C(c2ccc(Cl)cc2)c2ccns2)CC1 (stereo unspecified)	38	63	17	37	84	38	–	–	–	–	–	–	–	–	41	–	–	–
CN1CCN(C(c2ccns2)c2ccccc2Cl)CC1 (stereo unspecified)	–	–	–	–	10	67	–	–	–	12	–	–	31	5	52	–	43	15
COc1ccccc1C(c1ccns1)N1CCN(C)CC1 (stereo unspecified)	32	–	31	–	80	38	–	–	–	–	–	–	–	–	13	–	3	22
Cc1cnsc1C(c1ccc(C(C)C)cc1)N1CCN(CCO)CC1 (stereo unspecified)	–	–	–	–	3	87	30%	82	3	48	69	10	69	30	97	8	–	–
Cc1noc(C)c1C(=C1CCNCC1)c1ccc(C(C)C)cc1	–	–	–	–	–	89	44%	83	41	46	83	6	65	–	89	6	–	–
CCCCc1ccc(C(c2cc(C)ns2)N2CCN(C)CC2)cc1 (stereo unspecified)	25	75	45	66	–	–	–	–	–	–	–	–	–	–	–	–	–	–
CC(C)c1ccccc1C(c1ccns1)N1CCN(C)CC1 (stereo unspecified)	–	–	–	–	10	77	15%	43	–	31	36	–	32	–	71	14	–	–
CN1CCN(C(c2ccccc2)c2ccns2)CC1 (stereo unspecified)	13	68	34	46	–	–	–	–	–	–	–	–	–	–	–	–	–	–
Cc1noc(C)c1C(=C1CCN(C)CC1)c1ccc(C(C)C)cc1	–	–	–	–	1	82	58%	89	13	78	93	31	83	50	90	43	–	–
Cc1cnsc1C(c1ccc(C(C)C)cc1)N1CCNCC1 (stereo unspecified)	–	–	–	–	2	86	44%	87	15	48	76	16	70	10	81	2	–	–
Cc1cnsc1C(c1ccc(C(C)C)cc1)N1CCN(CCCO)CC1 (stereo unspecified)	–	–	–	–	5	80	19%	75	–	48	55	–	63	20	78	17	–	–
CC(C)COc1ccccc1C(c1ccns1)N1CCN(C)CC1 (stereo unspecified)	–	85	–	85	18	–	–	49	–	15	50	–	1	–	–	–	–	–
Cc1ccc(C(c2cc(C)ns2)N2CCN(C)CC2)c(C)c1 (stereo unspecified)	–	56	–	52	–	–	–	1	–	–	31	–	–	–	–	–	–	–
CC(C)c1ccc(C(c2ccns2)N2CCNCC2)cc1 (stereo unspecified)	–	–	–	–	1	84	57%	74	24	65	87	37	62	4	90	18	–	–
Cc1ccc(C(c2ccns2)N2CCN(C)CC2)cc1 (stereo unspecified)	–	30	–	36	–	–	–	4	–	–	9	–	–	–	–	–	–	–
Cc1cc(C(=C2CCN(C)CC2)c2ccc(C(C)C)cc2)sn1	–	–	–	–	6	83	26%	87	3	34	76	19	62	5	96	37	–	–
Cc1cc(C(c2ccc(C(C)C)cc2)N2CCN(C)CC2)sn1 (stereo unspecified)	72	–	45	–	9	63	16%	–	–	–	–	–	28	15	85	–	–	–
CCCc1ccc(C(c2ccns2)N2CCN(C)CC2)cc1 (stereo unspecified)	–	82	–	86	3	–	31%	65	–	7	34	–	48	20	–	18	–	–
Cc1cnsc1C(c1ccc(C(C)C)cc1)N1CCN(C)CC1 (stereo unspecified)	–	–	–	–	3	68	31%	69	–	42	64	–	48	30	89	5	–	–
Cc1cc(C(c2ccc(C(C)C)cc2)N2CCNCC2)sn1 (stereo in doubt; 33)	–	–	–	–	8	–	2%	67	–	38	66	–	43	< 10	–	26	–	–
